Broadly, the IC50 is the point on the concentration scale where inhibition reaches its midpoint. A lower IC50 goes with inhibition by little substance.

Data on 15 compounds can be found in ChEMBL document CHEMBL1131323, “Inhibition of membrane-type 1 matrix metalloproteinase by hydroxamate inhibitors: an examination of the subsite pocket” (J Med Chem, 1998).

In assay [1] the target is Stromelysin-1 (Homo sapiens, UniProt P08254). In words: Activity against Matrix metalloprotease-3 (MMP-3). The gist of the method:
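MMP-3 purified from human fibroblast culture medium, used at 0.3 U/mL. Substrate was radiolabeled proteoglycan entrapped in polyacrylamide particles (3.5 mg dry beads). IC50 values read from dose-dependent inhibition curves.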

Assay [2] has as its target 72 kDa type IV collagenase (Homo sapiens, UniProt P08253). The assay is described as follows: Activity against Matrix metalloprotease-2 (MMP-2).
Assay [3] concerns the target Matrix metalloproteinase-9 (Homo sapiens, UniProt P14780). In words: Activity against Matrix metalloprotease-9 (MMP-9).
The target of assay [4] is Matrix metalloproteinase-14 (Homo sapiens, UniProt P50281). In words: Activity against deletion mutant of MT1-MMP lacking the transmembrane domain (deltaMT1).
For assay [5], the target named is T1, Interstitial collagenase (Homo sapiens, UniProt P03956).
T1 sequence (P03956 whole entry): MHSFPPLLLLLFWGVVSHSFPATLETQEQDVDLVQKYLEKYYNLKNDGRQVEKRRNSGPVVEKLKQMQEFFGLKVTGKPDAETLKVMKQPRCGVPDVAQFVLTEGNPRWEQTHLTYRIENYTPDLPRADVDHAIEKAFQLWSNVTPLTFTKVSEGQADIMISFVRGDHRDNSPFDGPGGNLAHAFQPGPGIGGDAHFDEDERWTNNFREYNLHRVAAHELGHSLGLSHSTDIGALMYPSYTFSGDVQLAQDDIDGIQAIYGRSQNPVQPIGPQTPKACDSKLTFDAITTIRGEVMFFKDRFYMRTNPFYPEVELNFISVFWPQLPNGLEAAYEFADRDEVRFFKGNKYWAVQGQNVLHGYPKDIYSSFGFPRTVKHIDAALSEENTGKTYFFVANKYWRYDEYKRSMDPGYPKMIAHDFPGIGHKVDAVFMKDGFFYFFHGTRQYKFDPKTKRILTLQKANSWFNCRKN
The assay is described as follows: Activity against Matrix metalloprotease-1 (MMP-1).

Sequence of Matrix metalloproteinase-9 (P14780 whole entry, the tested form may be a part): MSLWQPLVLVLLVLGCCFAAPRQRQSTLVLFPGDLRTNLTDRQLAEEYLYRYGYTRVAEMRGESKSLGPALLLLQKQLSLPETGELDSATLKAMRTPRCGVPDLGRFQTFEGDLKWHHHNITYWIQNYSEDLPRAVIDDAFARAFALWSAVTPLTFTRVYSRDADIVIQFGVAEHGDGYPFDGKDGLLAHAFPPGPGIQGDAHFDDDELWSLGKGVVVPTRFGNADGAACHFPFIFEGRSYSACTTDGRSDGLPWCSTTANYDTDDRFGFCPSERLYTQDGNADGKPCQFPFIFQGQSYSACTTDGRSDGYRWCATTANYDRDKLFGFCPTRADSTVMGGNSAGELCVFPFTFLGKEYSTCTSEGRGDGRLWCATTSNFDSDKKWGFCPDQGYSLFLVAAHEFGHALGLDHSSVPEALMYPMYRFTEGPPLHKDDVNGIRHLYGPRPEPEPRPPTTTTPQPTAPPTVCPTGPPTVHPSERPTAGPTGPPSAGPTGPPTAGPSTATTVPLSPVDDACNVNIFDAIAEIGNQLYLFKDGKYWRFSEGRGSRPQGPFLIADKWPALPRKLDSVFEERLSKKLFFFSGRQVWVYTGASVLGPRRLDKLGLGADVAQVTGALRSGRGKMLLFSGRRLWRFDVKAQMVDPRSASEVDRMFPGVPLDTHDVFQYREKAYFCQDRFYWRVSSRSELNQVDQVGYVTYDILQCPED
Sequence of 72 kDa type IV collagenase (P08253 whole entry): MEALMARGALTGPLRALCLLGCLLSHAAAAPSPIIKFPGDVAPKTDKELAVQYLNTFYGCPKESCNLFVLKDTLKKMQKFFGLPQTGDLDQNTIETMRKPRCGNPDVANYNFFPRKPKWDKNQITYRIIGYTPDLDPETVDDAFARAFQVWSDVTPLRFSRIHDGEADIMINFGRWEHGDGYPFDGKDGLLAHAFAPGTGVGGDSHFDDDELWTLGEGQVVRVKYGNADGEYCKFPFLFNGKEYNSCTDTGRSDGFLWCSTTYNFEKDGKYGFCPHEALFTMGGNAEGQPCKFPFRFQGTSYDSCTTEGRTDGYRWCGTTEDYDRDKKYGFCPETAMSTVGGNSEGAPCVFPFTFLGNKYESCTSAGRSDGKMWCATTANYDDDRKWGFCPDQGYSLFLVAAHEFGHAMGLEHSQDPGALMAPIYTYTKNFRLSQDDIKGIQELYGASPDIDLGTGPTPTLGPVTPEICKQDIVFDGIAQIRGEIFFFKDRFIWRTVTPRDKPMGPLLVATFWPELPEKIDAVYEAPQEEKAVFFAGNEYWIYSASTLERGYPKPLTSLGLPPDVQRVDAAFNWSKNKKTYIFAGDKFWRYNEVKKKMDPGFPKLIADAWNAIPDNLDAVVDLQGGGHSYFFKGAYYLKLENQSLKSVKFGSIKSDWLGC
Sequence of Stromelysin-1 (P08254 whole entry): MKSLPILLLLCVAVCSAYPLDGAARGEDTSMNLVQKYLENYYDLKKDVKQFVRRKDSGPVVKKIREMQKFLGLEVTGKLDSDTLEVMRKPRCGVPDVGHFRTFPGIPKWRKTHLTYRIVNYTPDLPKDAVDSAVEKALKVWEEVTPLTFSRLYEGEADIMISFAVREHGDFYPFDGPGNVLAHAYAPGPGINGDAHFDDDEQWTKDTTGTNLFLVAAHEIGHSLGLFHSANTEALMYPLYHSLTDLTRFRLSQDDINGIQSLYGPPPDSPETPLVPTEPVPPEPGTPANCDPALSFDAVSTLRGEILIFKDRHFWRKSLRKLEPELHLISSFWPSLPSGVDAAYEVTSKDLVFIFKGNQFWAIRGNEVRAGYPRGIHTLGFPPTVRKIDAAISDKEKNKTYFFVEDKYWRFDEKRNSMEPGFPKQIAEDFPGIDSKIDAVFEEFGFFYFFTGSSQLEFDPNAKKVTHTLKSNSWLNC

Turning to `CNC(=O)[C@@H](NC(=O)[C@H](CCc1ccccc1)CC(=O)NO)c1ccccc1`, the IC50 stood at 17 nM in assay [1]; 46.3 nM in assay [2]; 11 nM in assay [3]; 105 nM in assay [4]; 92 nM in assay [5].
For `CNC(=O)[C@@H](NC(=O)[C@H](CC(C)C)[C@H](C)C(=O)NO)c1ccccc1` the same measures were 1.9 nM, 7.5 nM, 3.9 nM, 56 nM and 3 nM.
For `CNC(=O)[C@@H](NC(=O)[C@H](CC(C)C)[C@H](C)C(=O)NO)C1CCCCC1`, the concentration for half-maximal inhibition (IC50) came out at 0.9 nM in assay [3], 13 nM in assay [4] and 2.9 nM in assay [5].
As for `CNC(=O)[C@@H](NC(=O)[C@H](CCCc1ccccc1)CC(=O)NO)C(C)C`, the IC50 in assay [3] was 2.8 nM; in assay [4], 2.5 nM; in assay [5] it was 93 nM.
`CNC(=O)[C@@H](NC(=O)[C@H](CCCc1ccccc1)CC(=O)NO)C(C)(C)C`: the IC50 in assay [3] turned out to be 1.3 nM; in assay [4] it was 1.9 nM.
Consider `CNC(=O)[C@H](Cc1cccc2c1CCCC2)NC(=O)[C@H](CC(C)C)[C@H](C)C(=O)NO`, for which the IC50 in assay [1] is 0.6 nM; in assay [2], 0.3 nM; in assay [3], 0.3 nM; in assay [4] it was 2.08 nM; in assay [5] it was 0.3 nM.
Turning to `CNC(=O)[C@@H](NC(=O)[C@@H](CC(=O)NO)CC(C)C)c1ccccc1`, the IC50 worked out at 4.4 nM in assay [1]; 42.5 nM in assay [2]; 14 nM in assay [3]; 19.3 nM in assay [4]; 15 nM in assay [5].
For `CNC(=O)[C@@H](NC(=O)[C@@H](CC(=O)NO)CC(C)C)C1CCCCC1` the same measures were 2.3 nM, 8.4 nM, 5 nM, 2.3 nM and 5.4 nM.
The like results for `CNC(=O)[C@@H](NC(=O)[C@H](CCCc1ccccc1)CC(=O)NO)c1ccccc1` were, in that order, 9.6 nM, 3.2 nM, 3.3 nM, 8.5 nM and 89 nM.
For `CCCCCCCCC[C@H](CC(=O)NO)C(=O)N[C@H](C(=O)NC)c1ccccc1` the same measures were 100 nM, 1.6 nM, 0.2 nM, 17.6 nM and 90 nM.
Regarding `CNC(=O)[C@@H](NC(=O)[C@H](CC(C)C)[C@H](CN1CCOCC1)C(=O)NO)c1ccccc1`, the IC50 in assay [1] worked out at 61 nM; in assay [3] it was 45 nM; in assay [4] it was 72 nM; in assay [5] it was 3.5 nM.
The compound `CNC(=O)[C@@H](NC(=O)C(CC(C)C)C(O)C(=O)NO)C(C)(C)C` (single isomer, unassigned) registered an IC50 in assay [4] of 1.82 nM.
For `CNC(=O)[C@H](Cc1ccccc1)NC(=O)[C@H](CC(C)C)[C@H](CSc1cccs1)C(=O)NO` [BATIMASTAT], the IC50 in assay [3] is 0.2 nM; in assay [4] it was 3 nM.
On to `CNC(=O)[C@H](Cc1c[nH]c2ccccc12)NC(=O)[C@@H](CC(=O)NO)CC(C)C` [ILOMASTAT], for which the results for the IC50 in assay [1] and in assay [4] were 1.9 nM and 13.4 nM, respectively.
`CNC(=O)[C@@H](NC(=O)[C@@H](CC(=O)NO)CC(C)C)C(C)(C)C` [RO-319790]: the IC50 worked out at 7.4 nM in assay [2], 12 nM in assay [3], 1.9 nM in assay [4] and 3 nM in assay [5].
